Data as given in ChEMBL document CHEMBL1153723, “Cytotoxic effects of cardiac glycosides in colon cancer cells, alone and in combination with standard chemotherapeutic drugs” (J Nat Prod, 2009).
Active and inactive are the calls of the source. The rule behind the calls is not given here.

What was measured:
[1] = Cytotoxicity against human CC20 cells assessed as survival index at 10 uM after 72 hrs by FMCA method; type: functional; conditions: CC20, 72 h, read-out: Survival
Outline: (§1)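 Library screen by FMCA at a final 10 µM (10 mM DMSO stocks diluted in PBS); 5000 cells/well, 72 h at 37 °C, then fluorescein diacetate for 50 min with fluorescence at 485/520 nm. Survival index is well fluorescence as % of control wells after blank subtraction. QC required signal/blank >10 and CV <30% in control and blank wells.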

HT-29 [2] = experiment: Cytotoxicity against human HT-29 cells assessed as survival index at 10 uM after 72 hrs by FMCA method; type: functional; conditions: HT-29, 72 h, read-out: Survival; outline: as §1
HCT-116 [3] = experiment: Cytotoxicity against human HCT116 cells assessed as survival index at 10 uM after 72 hrs by FMCA method; type: functional; conditions: HCT-116, 72 h, read-out: Survival; outline: as §1
[4] = Cytotoxicity against human CC20 cells after 72 hrs by FMCA method relative to digoxin; type: functional
HeLa = experiment: Inhibition of TNF-alpha-stimulated NF-kappaB translocation from cytoplasm to nucleus in human HeLa cells at 0.4 to 10 uM; type: functional, cell-based
Outline: (§2)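 NF-κB activation high-content kit run per manufacturer: TNF-α-stimulated cells treated at 0.4, 2 and 10 µM (or 0.2, 1 and 5 µM). Cytoplasm-to-nucleus translocation of NF-κB quantified by automated imaging (ArrayScan). TNF-α and bortezomib served as controls.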

HT-29 [5] = experiment: Inhibition of TNF-alpha-stimulated NF-kappaB translocation from cytoplasm to nucleus in human HT-29 cells at 0.4 to 10 uM; type: functional, cell-based; outline: as §2
HT-29 [6] = experiment: Cytotoxicity against human HT-29 cells after 72 hrs by FMCA method relative to digoxin; type: functional
HCT-116 [7] = experiment: Cytotoxicity against human HCT116 cells after 72 hrs by FMCA method relative to digoxin; type: functional
[8] = Inhibition of Na+/K+ ATPase relative to digoxin
HT-29 [9] = experiment: Cytotoxicity against human HT-29 cells after 72 hrs by FMCA method; type: functional, cell-based; conditions: HT-29, 72 h
Outline: (§3)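 FMCA: cells seeded at 5000/well onto compound plates at nine concentrations (1:2 serial dilutions in PBS from DMSO solutions), in duplicate, for 72 h at 37 °C. Then washed, given fluorescein diacetate for 50 min at 37 °C, and fluorescence read at 485/520 nm. HT29 and CC20 were grown in DMEM, HCT116 in McCoy's 5A. IC50 from nonlinear regression of log concentration–effect curves; three independent experiments, mean ± SEM.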

[10] = Cytotoxicity against human CC20 cells after 72 hrs by FMCA method; type: functional, cell-based; conditions: CC20, 72 h; outline: as §3
HCT-116 [11] = experiment: Cytotoxicity against human HCT116 cells after 72 hrs by FMCA method; type: functional, cell-based; conditions: HCT-116, 72 h; outline: as §3
MCF7 = experiment: Inhibition of TNF-alpha-stimulated NF-kappaB translocation from cytoplasm to nucleus in human MCF7 cells at 0.4 to 10 uM; type: functional, cell-based; outline: as §2

Compound: CC(=O)O[C@H]1C[C@H](O[C@H]2[C@@H](O)C[C@H](O[C@H]3[C@@H](O)C[C@H](O[C@H]4CC[C@@]5(C)[C@H](CC[C@@H]6[C@@H]5C[C@@H](O)[C@]5(C)[C@@H](C7=CC(=O)OC7)CC[C@]65O)C4)O[C@@H]3C)O[C@@H]2C)O[C@H](C)[C@H]1O[C@@H]1O[C@H](CO)[C@@H](O)[C@H](O)[C@H]1O [LANATOSIDE C]
- viability at 10 µM [1]: 2%
- viability at 10 µM (HT-29 [2]): 40%
- viability at 10 µM (HCT-116 [3]): 5%

Compound: CO[C@H]1[C@H](O)[C@H](O[C@H]2CC[C@@]3(C)[C@H](CC[C@@H]4[C@@H]3CC[C@]3(C)[C@@H](C5=CC(=O)OC5)CC[C@]43O)C2)O[C@@H](C)[C@@H]1O [NERIIFOLIN]
- viability at 10 µM [1]: 2%
- viability at 10 µM (HT-29 [2]): 19%
- viability at 10 µM (HCT-116 [3]): 3%

Compound: CO[C@H]1C[C@H](O[C@H]2CC[C@@]3(C)[C@H](CC[C@@H]4[C@@H]3CC[C@]3(C)[C@@H](C5=CC(=O)OC5)[C@@H](OC(C)=O)C[C@]43O)C2)O[C@@H](C)[C@@H]1O [OLEANDRIN]
- viability at 10 µM [1]: 2%
- viability at 10 µM (HT-29 [2]): 20%
- Activity [4]: 0.38
- inhibition (HeLa): inactive
- inhibition (HT-29 [5]): inactive
- viability at 10 µM (HCT-116 [3]): 3%
- Activity (HT-29 [6]): 0.31
- Activity (HCT-116 [7]): 0.3
- Activity [8]: 0.42
- IC50 (HT-29 [9]): 440 nM
- IC50 [10]: 90 nM
- IC50 (HCT-116 [11]): 80 nM
- inhibition (MCF7): inactive

Compound: C[C@@H]1O[C@@H](O[C@H]2C[C@@H](O)[C@]3(CO)[C@H]4[C@H](O)C[C@]5(C)[C@@H](C6=CC(=O)OC6)CC[C@]5(O)[C@@H]4CC[C@]3(O)C2)[C@H](O)[C@H](O)[C@H]1O [OUABAIN]
- viability at 10 µM [1]: 3%
- viability at 10 µM (HT-29 [2]): 22%
- viability at 10 µM (HCT-116 [3]): 4%

Compound: CO[C@H]1[C@H](O)[C@H](O[C@H]2CC[C@@]3(C=O)[C@H](CC[C@@H]4[C@@H]3CC[C@]3(C)[C@@H](C5=CC(=O)OC5)CC[C@]43O)C2)O[C@@H](C)[C@@H]1O [PERUVOSIDE]
- viability at 10 µM [1]: 2%
- viability at 10 µM (HT-29 [2]): 24%
- viability at 10 µM (HCT-116 [3]): 3%

Compound: C[C@@H]1O[C@@H](O[C@@H]2C=C3CC[C@@H]4[C@H](CC[C@]5(C)[C@@H](c6ccc(=O)oc6)CC[C@]45O)[C@@]3(C)CC2)[C@H](O)[C@H](O)[C@H]1O [PROSCILLARIDIN]
- viability at 10 µM [1]: 3%
- viability at 10 µM (HT-29 [2]): 18%
- Activity [4]: 0.21
- viability at 10 µM (HCT-116 [3]): 1%
- Activity (HT-29 [6]): 0.39
- Activity (HCT-116 [7]): 0.22
- Activity [8]: 0.054
- IC50 (HT-29 [9]): 550 nM
- IC50 [10]: < 300 nM
- IC50 (HCT-116 [11]): 60 nM

Compound: C[C@]12CC[C@H](O)C[C@H]1CC[C@@H]1[C@@H]2[C@H](O)C[C@]2(C)[C@@H](C3=CC(=O)OC3)CC[C@]12O [SARMENTOGENIN]
- viability at 10 µM [1]: 4%
- viability at 10 µM (HT-29 [2]): 63%
- viability at 10 µM (HCT-116 [3]): 26%

Compound: C[C@]12CC[C@H]3[C@@H](CC[C@]4(O)C[C@@H](O)CC[C@]34C=O)[C@@]1(O)CC[C@@H]2C1=CC(=O)OC1 [STROPHANTHIDIN]
- viability at 10 µM [1]: 3%
- viability at 10 µM (HT-29 [2]): 58%
- viability at 10 µM (HCT-116 [3]): 21%
